The record followed here is ChEMBL document CHEMBL4261600 (Eur J Med Chem, 2018).

For test [1], the target named is Tyrosine-protein kinase TXK (Homo sapiens) (UniProt P42681). Nature of the test: Binding affinity to wild-type human partial length TXK (L238 to W527 residues) expressed in bacterial expression system assessed as remaining unbound target protein level at 1000 nM by Kinomescan method relative to control.
Test [2] concerns the target ALK tyrosine kinase receptor (Homo sapiens) (UniProt Q9UM73). Nature of the test: Binding affinity to wild-type human partial length ALK (I1088 to E1409 residues) expressed in mammalian expression system assessed as remaining unbound target protein level at 1000 nM by Kinomescan method relative to control. The gist of the method: (§1)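 Profiled in a KINOMEscan binding panel with the inhibitor at a single concentration of 1 μM. Binding to each kinase was read out as percent of control, relative to a DMSO control. Strong binders were defined as those with a percent control value below 1.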

The subject of test [3] is Receptor-type tyrosine-protein kinase FLT3 (Homo sapiens), P36888 [D835H]. As to the kind of experiment: Binding affinity to human partial length FLT3 D835H mutant (V592 to Y969 residues) expressed in bacterial expression system assessed as remaining unbound target protein level at 1000 nM by Kinomescan method relative to control. The gist of the method:
(§2)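 KINOMEscan competition-binding profiling across the panel of 468 kinases and mutants, with inhibitor tested at 1 μM. Binding is expressed as percent of control, with DMSO as the reference control.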

For test [4], the target named is Dual specificity tyrosine-phosphorylation-regulated kinase 2 (Homo sapiens) (UniProt Q92630). Nature of the test: Binding affinity to wild-type human full length DYRK2 (M1 to S528 residues) expressed in mammalian expression system assessed as remaining unbound target protein level at 1000 nM by Kinomescan method relative to control. The gist of the method: (§3)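 KINOMEscan competition binding profile across a panel of 468 kinases and mutants, with the inhibitor tested at a single concentration of 1 μM. Binding is reported as percent of control, meaning signal relative to a DMSO control.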

Test [5] deals with Cyclin-dependent kinase 11B (Homo sapiens, UniProt P21127). As to the kind of experiment: Inhibition of recombinant GST-tagged inactive state of human CDK11.
The test system of test [6] is Tyrosine-protein kinase ABL1 (Homo sapiens), P00519 [Q252H]. Nature of the test: Binding affinity to human non-phosphorylated ABL1 Q252H mutant (S229 to K512 residues) expressed in mammalian expression system assessed as remaining unbound target protein level at 1000 nM by Kinomescan method relative to control. The procedure, abridged:
as §2

In test [7] the target is Serine/threonine-protein kinase haspin (Homo sapiens) (UniProt Q8TF76). Nature of the test: Binding affinity to wild-type human partial length HASPIN (I452 to K798 residues) expressed in mammalian expression system assessed as remaining unbound target protein level at 1000 nM by Kinomescan method relative to control. The procedure, abridged: (§4)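 KINOMEscan binding panel of 468 kinases/mutants. Inhibitor was tested at a single concentration of 1 μM. Binding is reported as percent of control, defined relative to a DMSO control.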

Test [8] has as its target AP2-associated protein kinase 1 (Homo sapiens) (UniProt Q2M2I8). As to the kind of experiment: Binding affinity to human wild-type AAK1 (G25 to L333 residues) expressed in bacterial expression system assessed as remaining unbound target protein level at 1000 nM by Kinomescan method relative to control. The gist of the method:
(§5)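 KINOMEscan competitive binding profile at 1 μM inhibitor. Remaining target binding reported as percent of DMSO control.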

The target in test [9] is Fibroblast growth factor receptor 2 (Homo sapiens) (UniProt P21802). As to the kind of experiment: Binding affinity to wild-type human partial length FGFR2 (D457 to E769 residues) expressed in bacterial expression system assessed as remaining unbound target protein level at 1000 nM by Kinomescan method relative to control. The gist of the method:
as §4

For test [10], the system named is Proto-oncogene tyrosine-protein kinase receptor Ret (Homo sapiens), P07949 [M918T]. Nature of the test: Binding affinity to human partial length RET M918T mutant (E713 to D1014 residues) expressed in bacterial expression system assessed as remaining unbound target protein level at 1000 nM by Kinomescan method relative to control. The procedure, abridged: as §2

For test [11], the target named is Tyrosine-protein kinase Fes/Fps (Homo sapiens) (UniProt P07332). Nature of the test: Binding affinity to wild-type human partial length FES (I527 to R822 residues) expressed in bacterial expression system assessed as remaining unbound target protein level at 1000 nM by Kinomescan method relative to control. The procedure, abridged:
as §4

The target in test [12] is Casein kinase I isoform delta (Homo sapiens) (UniProt P48730). Nature of the test: Binding affinity to wild-type human full length CSNK1D (M1 to K409 residues) expressed in bacterial expression system assessed as remaining unbound target protein level at 1000 nM by Kinomescan method relative to control. The procedure, abridged: as §5
The target in test [13] is Serine/threonine-protein kinase TBK1 (Homo sapiens) (UniProt Q9UHD2). Nature of the test: Binding affinity to wild-type human full length TBK1 (M1 to L729 residues) expressed in mammalian expression system assessed as remaining unbound target protein level at 1000 nM by Kinomescan method relative to control. The gist of the method:
as §3

Test [14] has as its target Mitogen-activated protein kinase kinase kinase kinase 4 (Homo sapiens) (UniProt O95819). Nature of the test: Binding affinity to wild-type human partial length MAP4K4 (M1 to R310 residues) expressed in bacterial expression system assessed as remaining unbound target protein level at 1000 nM by Kinomescan method relative to control. The procedure, abridged: as §4
For test [15], the target named is Calcium/calmodulin-dependent protein kinase type IV (Homo sapiens) (UniProt Q16566). As to the kind of experiment: Binding affinity to wild-type human partial length CAMK4 (A22 to A322 residues) expressed in bacterial expression system assessed as remaining unbound target protein level at 1000 nM by Kinomescan method relative to control. The procedure, abridged: as §1

For test [16], the target named is Serine/threonine-protein kinase Nek7 (Homo sapiens) (UniProt Q8TDX7). Nature of the test: Binding affinity to wild-type human full length NEK7 (M1 to S302 residues) expressed in bacterial expression system assessed as remaining unbound target protein level at 1000 nM by Kinomescan method relative to control. The gist of the method:
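Single-point competition binding screen across a panel of 468 kinases and mutants, with the inhibitor at 1 μM. Binding is read out as percent of a DMSO control, and targets below 1 percent control were classed as strong binders.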

Test [17] concerns the target Serine/threonine-protein kinase VRK2 (Homo sapiens) (UniProt Q86Y07). As to the kind of experiment: Binding affinity to wild-type human partial length VRK2 (M1 to T336 residues) expressed in mammalian expression system assessed as remaining unbound target protein level at 1000 nM by Kinomescan method relative to control.
Test [18] has as its system Mast/stem cell growth factor receptor Kit (Homo sapiens), P10721 [V559D]. As to the kind of experiment: Binding affinity to human partial length KIT V559D mutant (Y545 to D952 residues) expressed in bacterial expression system assessed as remaining unbound target protein level at 1000 nM by Kinomescan method relative to control. The gist of the method: as §2
The target in test [19] is Serine/threonine-protein kinase ULK1 (Homo sapiens) (UniProt O75385). Nature of the test: Binding affinity to wild-type human partial length ULK1 (M1 to T309 residues) expressed in mammalian expression system assessed as remaining unbound target protein level at 1000 nM by Kinomescan method relative to control.
Test [20] addresses Serine/threonine-protein kinase/endoribonuclease IRE1 (Homo sapiens) (UniProt O75460). Nature of the test: Binding affinity to wild-type human partial length ERN1 (S551 to E852 residues) expressed in mammalian expression system assessed as remaining unbound target protein level at 1000 nM by Kinomescan method relative to control. The procedure, abridged: as §4

Sequence of Calcium/calmodulin-dependent protein kinase type IV (Homo sapiens) (Q16566 whole entry, the tested form may be a part): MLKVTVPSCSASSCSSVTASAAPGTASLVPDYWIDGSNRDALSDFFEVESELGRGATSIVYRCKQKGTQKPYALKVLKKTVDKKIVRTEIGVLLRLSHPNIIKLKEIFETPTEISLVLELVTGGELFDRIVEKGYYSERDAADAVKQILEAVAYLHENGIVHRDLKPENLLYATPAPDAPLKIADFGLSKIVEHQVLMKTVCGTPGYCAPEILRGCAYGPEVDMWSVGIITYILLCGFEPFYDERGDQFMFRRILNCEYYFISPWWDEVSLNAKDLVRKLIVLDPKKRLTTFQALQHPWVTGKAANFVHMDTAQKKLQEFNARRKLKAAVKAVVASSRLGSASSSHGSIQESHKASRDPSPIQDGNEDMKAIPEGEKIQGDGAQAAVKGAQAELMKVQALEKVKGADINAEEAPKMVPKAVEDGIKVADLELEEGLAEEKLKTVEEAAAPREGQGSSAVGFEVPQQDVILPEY
Sequence of Cyclin-dependent kinase 11B (P21127 whole entry, the tested form may be a part): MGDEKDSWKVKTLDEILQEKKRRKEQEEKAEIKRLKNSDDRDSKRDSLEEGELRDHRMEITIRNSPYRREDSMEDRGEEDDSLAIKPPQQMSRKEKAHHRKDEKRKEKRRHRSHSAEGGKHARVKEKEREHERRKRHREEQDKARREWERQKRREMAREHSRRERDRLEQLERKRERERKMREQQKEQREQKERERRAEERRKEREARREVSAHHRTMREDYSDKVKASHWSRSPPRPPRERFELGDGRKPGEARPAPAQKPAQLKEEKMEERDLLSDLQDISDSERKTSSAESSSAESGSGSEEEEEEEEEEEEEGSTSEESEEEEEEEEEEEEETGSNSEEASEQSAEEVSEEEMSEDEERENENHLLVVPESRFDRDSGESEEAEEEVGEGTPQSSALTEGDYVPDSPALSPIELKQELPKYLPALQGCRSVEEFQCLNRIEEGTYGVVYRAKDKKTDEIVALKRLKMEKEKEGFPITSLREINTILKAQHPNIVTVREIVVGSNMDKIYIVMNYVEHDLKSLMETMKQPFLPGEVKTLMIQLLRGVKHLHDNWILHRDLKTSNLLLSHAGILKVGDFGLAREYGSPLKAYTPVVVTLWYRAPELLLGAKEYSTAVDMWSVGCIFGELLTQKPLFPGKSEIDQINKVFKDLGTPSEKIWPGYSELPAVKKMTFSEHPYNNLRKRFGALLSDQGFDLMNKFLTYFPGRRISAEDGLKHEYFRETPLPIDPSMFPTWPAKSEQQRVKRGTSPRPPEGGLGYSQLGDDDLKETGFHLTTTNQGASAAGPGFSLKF
Sequence of Mitogen-activated protein kinase kinase kinase kinase 4 (Homo sapiens) (O95819 2-1239 limits assumed): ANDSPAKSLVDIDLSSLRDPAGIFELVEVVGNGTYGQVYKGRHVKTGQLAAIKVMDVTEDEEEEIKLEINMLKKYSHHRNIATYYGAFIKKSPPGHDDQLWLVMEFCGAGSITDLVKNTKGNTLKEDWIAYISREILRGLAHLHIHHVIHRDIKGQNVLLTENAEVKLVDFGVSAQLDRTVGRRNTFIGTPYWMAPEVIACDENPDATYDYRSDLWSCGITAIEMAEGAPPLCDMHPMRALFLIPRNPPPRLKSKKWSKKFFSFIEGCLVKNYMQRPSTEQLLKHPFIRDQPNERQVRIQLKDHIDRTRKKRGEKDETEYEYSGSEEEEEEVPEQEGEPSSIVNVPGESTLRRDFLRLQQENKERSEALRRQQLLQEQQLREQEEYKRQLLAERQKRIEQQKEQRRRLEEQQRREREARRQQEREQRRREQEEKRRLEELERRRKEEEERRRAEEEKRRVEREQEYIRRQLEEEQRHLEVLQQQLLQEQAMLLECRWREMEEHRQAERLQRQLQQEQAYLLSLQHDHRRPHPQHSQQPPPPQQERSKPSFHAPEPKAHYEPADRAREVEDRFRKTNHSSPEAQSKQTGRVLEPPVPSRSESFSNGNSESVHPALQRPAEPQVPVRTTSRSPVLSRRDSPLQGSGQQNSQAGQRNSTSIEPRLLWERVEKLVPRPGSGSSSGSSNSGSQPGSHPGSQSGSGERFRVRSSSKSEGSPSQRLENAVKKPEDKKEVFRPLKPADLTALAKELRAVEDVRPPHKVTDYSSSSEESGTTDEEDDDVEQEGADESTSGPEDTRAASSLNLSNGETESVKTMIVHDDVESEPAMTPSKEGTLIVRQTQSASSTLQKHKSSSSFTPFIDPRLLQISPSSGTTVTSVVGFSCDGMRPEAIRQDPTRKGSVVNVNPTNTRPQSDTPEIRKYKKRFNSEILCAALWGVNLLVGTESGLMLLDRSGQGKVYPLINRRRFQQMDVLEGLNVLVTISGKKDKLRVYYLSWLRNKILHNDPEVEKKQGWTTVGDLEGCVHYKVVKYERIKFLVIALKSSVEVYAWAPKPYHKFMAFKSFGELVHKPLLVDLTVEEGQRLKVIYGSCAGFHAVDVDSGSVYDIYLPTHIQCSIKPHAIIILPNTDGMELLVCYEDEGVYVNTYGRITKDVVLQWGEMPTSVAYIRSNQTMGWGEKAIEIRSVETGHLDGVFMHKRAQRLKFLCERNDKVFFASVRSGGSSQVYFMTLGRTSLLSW
Sequence of Serine/threonine-protein kinase ULK1 (Homo sapiens) (O75385 whole entry, the tested form may be a part): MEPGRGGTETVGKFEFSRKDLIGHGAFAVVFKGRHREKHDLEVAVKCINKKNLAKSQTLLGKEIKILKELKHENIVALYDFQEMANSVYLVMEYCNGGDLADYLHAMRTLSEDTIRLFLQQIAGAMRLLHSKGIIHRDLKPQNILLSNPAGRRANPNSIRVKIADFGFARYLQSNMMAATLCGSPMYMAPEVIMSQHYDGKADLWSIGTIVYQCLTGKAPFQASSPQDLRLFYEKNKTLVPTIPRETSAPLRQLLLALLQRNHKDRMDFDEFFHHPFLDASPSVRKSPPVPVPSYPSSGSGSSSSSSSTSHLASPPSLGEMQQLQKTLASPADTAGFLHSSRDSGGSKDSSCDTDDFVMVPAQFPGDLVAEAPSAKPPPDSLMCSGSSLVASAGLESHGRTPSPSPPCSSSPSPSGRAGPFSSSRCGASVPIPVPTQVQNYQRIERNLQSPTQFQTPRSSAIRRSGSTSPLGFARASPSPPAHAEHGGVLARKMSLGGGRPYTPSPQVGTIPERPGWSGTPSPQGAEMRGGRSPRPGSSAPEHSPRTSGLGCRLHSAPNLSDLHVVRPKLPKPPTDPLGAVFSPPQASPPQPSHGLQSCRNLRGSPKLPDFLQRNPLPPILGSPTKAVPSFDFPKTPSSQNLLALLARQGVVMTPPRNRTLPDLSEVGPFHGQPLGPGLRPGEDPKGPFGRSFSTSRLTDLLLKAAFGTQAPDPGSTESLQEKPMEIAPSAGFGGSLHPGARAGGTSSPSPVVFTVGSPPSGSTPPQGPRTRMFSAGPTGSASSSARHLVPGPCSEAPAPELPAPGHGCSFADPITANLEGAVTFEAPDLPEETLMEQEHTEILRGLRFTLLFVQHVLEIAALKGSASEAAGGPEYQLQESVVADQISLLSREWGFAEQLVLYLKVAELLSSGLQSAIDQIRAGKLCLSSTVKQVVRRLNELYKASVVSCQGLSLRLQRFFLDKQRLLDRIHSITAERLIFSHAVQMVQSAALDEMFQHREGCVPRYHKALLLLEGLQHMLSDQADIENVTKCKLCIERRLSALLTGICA
Sequence of Proto-oncogene tyrosine-protein kinase receptor Ret (Homo sapiens), P07949 [M918T] (P07949 whole entry M918T, the tested form may be a part): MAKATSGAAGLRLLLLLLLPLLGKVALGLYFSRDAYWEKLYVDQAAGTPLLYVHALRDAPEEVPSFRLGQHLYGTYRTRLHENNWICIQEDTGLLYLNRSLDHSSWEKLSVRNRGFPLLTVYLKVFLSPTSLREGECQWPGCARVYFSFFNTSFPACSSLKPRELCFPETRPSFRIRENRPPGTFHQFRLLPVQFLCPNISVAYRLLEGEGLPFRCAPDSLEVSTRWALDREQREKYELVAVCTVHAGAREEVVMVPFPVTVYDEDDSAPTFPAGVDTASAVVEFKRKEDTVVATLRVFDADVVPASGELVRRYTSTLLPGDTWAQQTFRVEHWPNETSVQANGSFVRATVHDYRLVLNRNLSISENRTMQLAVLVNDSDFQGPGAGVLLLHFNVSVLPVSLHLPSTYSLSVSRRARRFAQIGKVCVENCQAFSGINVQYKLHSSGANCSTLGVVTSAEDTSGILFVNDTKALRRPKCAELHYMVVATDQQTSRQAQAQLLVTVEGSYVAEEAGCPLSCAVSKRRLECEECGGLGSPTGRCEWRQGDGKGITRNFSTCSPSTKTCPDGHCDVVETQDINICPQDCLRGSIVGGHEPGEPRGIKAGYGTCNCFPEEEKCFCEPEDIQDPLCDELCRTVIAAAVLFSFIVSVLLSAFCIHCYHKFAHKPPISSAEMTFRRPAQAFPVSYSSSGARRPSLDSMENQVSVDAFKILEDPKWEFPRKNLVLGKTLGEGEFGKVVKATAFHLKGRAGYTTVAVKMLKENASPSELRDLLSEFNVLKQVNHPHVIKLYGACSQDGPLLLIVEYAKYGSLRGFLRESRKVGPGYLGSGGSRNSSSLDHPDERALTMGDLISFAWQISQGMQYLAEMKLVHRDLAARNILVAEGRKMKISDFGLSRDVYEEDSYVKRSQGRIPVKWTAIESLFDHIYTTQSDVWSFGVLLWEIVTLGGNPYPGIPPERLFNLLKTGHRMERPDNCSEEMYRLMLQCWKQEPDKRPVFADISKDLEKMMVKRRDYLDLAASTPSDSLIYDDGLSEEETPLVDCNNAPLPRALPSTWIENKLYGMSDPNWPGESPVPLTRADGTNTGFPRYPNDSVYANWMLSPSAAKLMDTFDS
Sequence of Serine/threonine-protein kinase Nek7 (Homo sapiens) (Q8TDX7 whole entry, looked up, the tested form may be a part): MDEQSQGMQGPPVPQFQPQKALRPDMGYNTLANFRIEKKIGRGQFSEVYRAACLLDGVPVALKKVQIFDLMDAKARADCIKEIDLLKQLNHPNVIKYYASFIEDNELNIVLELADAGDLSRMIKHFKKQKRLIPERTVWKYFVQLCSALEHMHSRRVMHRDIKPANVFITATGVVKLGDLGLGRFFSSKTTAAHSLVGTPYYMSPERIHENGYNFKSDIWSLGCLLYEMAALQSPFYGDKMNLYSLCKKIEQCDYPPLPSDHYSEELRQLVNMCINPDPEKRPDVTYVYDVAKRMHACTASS

With `COCCN[C@H]1CC[C@H](Nc2cc(-c3csc(NCC4(C#N)CCOCC4)n3)c(Cl)cn2)CC1`, the Activity stood at 90% in test [1]; 96% in test [2]; 88% in test [3]; 5.2% in test [4]; 97% in test [6]; 94% in test [7]. Further, the Activity in test [8] stood at 99%; in [9] it was 93%; in test [10], 90%; in test [11] it was 99%; in test [12], 66%; in [13] it was 86%. For the same compound, the Activity came to 91% in test [14]; 100% in [15]; 83% in test [16]; 87% in test [17]; 100% in test [18]; 100% in test [19]. In addition, the Activity in [20] was 61%. The IC50 in [5] is over 10 µM.
